Data from ChEMBL document CHEMBL5674883, “The Heterochromatin Landscape in Migrating Cells and the Importance of H3K27me3 for Associated Transcriptome Alterations” (Cells, 2018).

How the values were obtained:
Type in all cases: cell-based
[1] = target: Histone-lysine N-methyltransferase EZH2 (Mus musculus) (UniProt Q61188); test: Inhibition of EZH2 in mouse B16-F1 migrating cells assessed as fold change in H3K27me3-independent regulated Dusp10-mRNA expression at 3 uM measured by […] analysis relative to control cells
Chain of Histone-lysine N-methyltransferase EZH2 (Mus musculus) (Q61188 whole entry): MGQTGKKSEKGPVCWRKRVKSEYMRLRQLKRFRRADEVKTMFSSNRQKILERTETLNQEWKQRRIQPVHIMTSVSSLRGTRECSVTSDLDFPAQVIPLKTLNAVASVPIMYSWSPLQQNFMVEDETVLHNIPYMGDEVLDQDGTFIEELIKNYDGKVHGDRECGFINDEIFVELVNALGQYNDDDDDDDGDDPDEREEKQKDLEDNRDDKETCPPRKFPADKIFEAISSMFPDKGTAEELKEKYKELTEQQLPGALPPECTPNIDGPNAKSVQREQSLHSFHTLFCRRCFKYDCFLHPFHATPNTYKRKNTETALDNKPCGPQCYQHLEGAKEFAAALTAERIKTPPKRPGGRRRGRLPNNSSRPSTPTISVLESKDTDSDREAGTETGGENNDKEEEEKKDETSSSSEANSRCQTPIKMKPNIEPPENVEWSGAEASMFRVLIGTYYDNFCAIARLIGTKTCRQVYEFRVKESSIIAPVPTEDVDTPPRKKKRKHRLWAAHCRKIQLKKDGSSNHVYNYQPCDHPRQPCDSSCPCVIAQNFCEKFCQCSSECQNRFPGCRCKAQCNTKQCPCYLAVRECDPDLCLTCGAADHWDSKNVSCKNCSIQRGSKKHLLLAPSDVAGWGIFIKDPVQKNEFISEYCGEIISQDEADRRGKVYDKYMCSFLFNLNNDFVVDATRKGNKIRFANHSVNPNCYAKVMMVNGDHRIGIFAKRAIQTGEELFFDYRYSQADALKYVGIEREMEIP
In short: (§1)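 Confluent B16-F1 cells on fibronectin-coated plates were scratched at multiple sites, washed once with DMEM and left to migrate 3 h in growth medium (37 °C, 7% CO2); unscratched cells served as control. GSK343 (3 µM) was added 3 h before lysis. Poly A mRNA was sequenced (RNA-seq), with 5 replicates for untreated and 3 for treated cells. Differential expression was called by linear model with batch correction, at FDR <0.05 and fold change ≥1.3.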

[2] = target: Histone-lysine N-methyltransferase EZH2 (Mus musculus) (UniProt Q61188); test: Inhibition of EZH2 in mouse B16-F1 migrating cells assessed as fold change in H3K27me3-independent regulated Hells-mRNA expression at 3 uM measured by […] analysis relative to control cells; in short: as §1
[3] = target: Histone-lysine N-methyltransferase EZH2 (Mus musculus) (UniProt Q61188); test: Inhibition of EZH2 in mouse B16-F1 migrating cells assessed as fold change in H3K27me3-independent regulated Klf15-mRNA expression at 3 uM measured by […] analysis relative to control cells; in short: as §1
[4] = target: Histone-lysine N-methyltransferase EZH2 (Mus musculus) (UniProt Q61188); test: Inhibition of EZH2 in mouse B16-F1 migrating cells assessed as fold change in H3K27me3-buffered regulated Kcnj14-mRNA expression at 3 uM measured by ChIP-seq analysis relative to control cells
In short: (§2)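 Confluent B16-F1 cells on fibronectin-coated plates, cultured at 37 °C and 7% CO2, were scratched at multiple sites to induce migration. They were then held 3 h in growth medium containing 3 µM GSK343, with the inhibitor added 3 h before lysis. Unscratched cells served as controls. Poly A mRNA was analysed by RNA-seq (n=3 GSK343, n=5 controls). Linear models removed batch effects, and buffered genes were those altered only under GSK343 (FDR <0.05, fold change >1.3).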

[5] = target: Histone-lysine N-methyltransferase EZH2 (Mus musculus) (UniProt Q61188); test: Inhibition of EZH2 in mouse B16-F1 migrating cells assessed as fold change in H3K27me3-buffered regulated Synm-mRNA expression at 3 uM measured by […] analysis relative to control cells; in short: as §1
[6] = target: Histone-lysine N-methyltransferase EZH2 (Mus musculus) (UniProt Q61188); test: Inhibition of EZH2 in mouse B16-F1 migrating cells assessed as fold change in H3K27me3-buffered regulated Pde4d-mRNA expression at 3 uM measured by ChIP-seq analysis relative to control cells; in short: as §2
[7] = target: Histone-lysine N-methyltransferase EZH2 (Mus musculus) (UniProt Q61188); test: Inhibition of EZH2 in mouse B16-F1 migrating cells assessed as fold change in H3K27me3-buffered regulated Rap2a-mRNA expression at 3 uM measured by […] analysis relative to control cells; in short: as §2
[8] = target: Histone-lysine N-methyltransferase EZH2 (Mus musculus) (UniProt Q61188); test: Inhibition of EZH2 in mouse B16-F1 migrating cells assessed as fold change in H3K27me3-buffered regulated 5031439G07Rik-mRNA expression at 3 uM measured by […] analysis relative to control cells; in short: as §2
[9] = target: Histone-lysine N-methyltransferase EZH2 (Mus musculus) (UniProt Q61188); test: Inhibition of EZH2 in mouse B16-F1 migrating cells assessed as fold change in H3K27me3-buffered regulated Sqle-mRNA expression at 3 uM measured by […] analysis relative to control cells; in short: as §1
[10] = target: Histone-lysine N-methyltransferase EZH2 (Mus musculus) (UniProt Q61188); test: Inhibition of EZH2 in mouse B16-F1 migrating cells assessed as fold change in H3K27me3-buffered regulated Pltp-mRNA expression at 3 uM measured by […] analysis relative to control cells; in short: as §2
[11] = target: Histone-lysine N-methyltransferase EZH2 (Mus musculus) (UniProt Q61188); test: Inhibition of EZH2 in mouse B16-F1 migrating cells assessed as fold change in H3K27me3-buffered regulated Nup37-mRNA expression at 3 uM measured by […] analysis relative to control cells; in short: as §2
[12] = target: Histone-lysine N-methyltransferase EZH2 (Mus musculus) (UniProt Q61188); test: Inhibition of EZH2 in mouse B16-F1 migrating cells assessed as fold change in H3K27me3-buffered regulated Pcf11-mRNA expression at 3 uM measured by […] analysis relative to control cells; in short: as §2
[13] = target: Histone-lysine N-methyltransferase EZH2 (Mus musculus) (UniProt Q61188); test: Inhibition of EZH2 in mouse B16-F1 migrating cells assessed as fold change in H3K27me3-buffered regulated Gatd1-mRNA expression at 3 uM measured by ChIP-seq analysis relative to control cells; in short: as §2
[14] = target: Histone-lysine N-methyltransferase EZH2 (Mus musculus) (UniProt Q61188); test: Inhibition of EZH2 in mouse B16-F1 migrating cells assessed as fold change in H3K27me3-buffered regulated Stk10-mRNA expression at 3 uM measured by ChIP-seq analysis relative to control cells; in short: as §1
[15] = target: Histone-lysine N-methyltransferase EZH2 (Mus musculus) (UniProt Q61188); test: Inhibition of EZH2 in mouse B16-F1 migrating cells assessed as fold change in H3K27me3-buffered regulated Tcf7l1-mRNA expression at 3 uM measured by […] analysis relative to control cells; in short: as §1
[16] = target: Histone-lysine N-methyltransferase EZH2 (Mus musculus) (UniProt Q61188); test: Inhibition of EZH2 in mouse B16-F1 migrating cells assessed as fold change in H3K27me3-buffered regulated Rassf1-mRNA expression at 3 uM measured by […] analysis relative to control cells; in short: as §2
[17] = target: Histone-lysine N-methyltransferase EZH2 (Mus musculus) (UniProt Q61188); test: Inhibition of EZH2 in mouse B16-F1 migrating cells assessed as fold change in H3K27me3-buffered regulated Irf1-mRNA expression at 3 uM measured by […] analysis relative to control cells; in short: as §2
[18] = target: T1, RNA polymerase II (Mus musculus) (UniProt P08775+Q8CFI7+P97760+A0A3Q4L2S8+Q80UW8+P61219+P62488+Q923G2+P60898+O08740+Q63871+P62876); test: Inhibition of RNA polymerase II in mouse B16-F1 migrating cells assessed as fold change in Ndrg1-RNA stability at 0.1 mM measured by ChIP-seq analysis relative to control cells
[19] = target: T1, RNA polymerase II (Mus musculus); test: Inhibition of RNA polymerase II in mouse B16-F1 migrating cells assessed as fold change in Fth1-RNA stability at 0.1 mM measured by ChIP-seq analysis relative to control cells
[20] = target: T1, RNA polymerase II (Mus musculus); test: Inhibition of RNA polymerase II in mouse B16-F1 migrating cells assessed as fold change in G6pc3-RNA stability at 0.1 mM measured by ChIP-seq analysis relative to control cells
In short: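 Mouse B16-F1 melanoma cells grown to confluence on fibronectin in DMEM/10% FCS at 37 °C, 7% CO2. Migration induced by multiple scratches and 3 h incubation; unscratched controls. DRB 0.1 mM added 3 h before lysis. RNA from poly A-selected mRNA was sequenced (RNA-seq, three replicates per DRB group). Fold change computed for DRB-treated migrating vs DRB-treated control cells; cutoffs fold change >1.3, FDR <0.05.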

[21] = target: T1, RNA polymerase II (Mus musculus); test: Inhibition of RNA polymerase II in mouse B16-F1 migrating cells assessed as fold change in Nae1-RNA stability at 0.1 mM measured by ChIP-seq analysis relative to control cells
[22] = target: T1, RNA polymerase II (Mus musculus); test: Inhibition of RNA polymerase II in mouse B16-F1 migrating cells assessed as fold change in Orc4-RNA stability at 0.1 mM measured by […] analysis relative to control cells
[23] = target: T1, RNA polymerase II (Mus musculus); test: Inhibition of RNA polymerase II in mouse B16-F1 migrating cells assessed as fold change in AU019823-RNA stability at 0.1 mM measured by […] analysis relative to control cells
[24] = target: T1, RNA polymerase II (Mus musculus); test: Inhibition of RNA polymerase II in mouse B16-F1 migrating cells assessed as fold change in Pde12-RNA stability at 0.1 mM measured by […] analysis relative to control cells

For `CCCc1cc(C)[nH]c(=O)c1CNC(=O)c1cc(-c2ccnc(N3CCN(C)CC3)c2)cc2c1cnn2C(C)C`, the log2FC [1] was 0.57, the log2FC [2] was -0.45 and the log2FC [3] was -0.5. For the same compound, the log2FC [4] was 1.07, the log2FC [5] was 1.06 and the log2FC [6] was 0.75. It also gave a log2FC [7] of 0.56, a log2FC [8] of 0.45 and a log2FC [9] of 0.39. For the same compound, the log2FC [10] was 0.39, the log2FC [11] was -0.38 and the log2FC [12] was -0.39. For the same compound, the log2FC [13] was -0.43, the log2FC [14] was -0.44 and the log2FC [15] was -0.48. It also gave a log2FC [16] of -0.52 and a log2FC [17] of -0.62.
Work on `OC[C@H]1O[C@@H](n2cnc3cc(Cl)c(Cl)cc32)[C@H](O)[C@@H]1O` yielded a log2FC [18] of 0.7, a log2FC [19] of 0.6 and a log2FC [20] of 0.51. It also gave a log2FC [21] of -0.43, a log2FC [22] of -0.54 and a log2FC [23] of -0.59. It also gave a log2FC [24] of -0.77.
